{"source": "paper PMC7551138", "about": "(Alzheimer's & Dementia : Translational Research & Clinical …, 2020)", "key": {"healthy elderly subjects [1]": {"test_system": "healthy elderly subjects", "test": "Pharmaco‐electroencephalography", "assay_type": "in vivo, human", "procedure,_shortened": "(§1)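 NeuroCart tests were repeated over time during the 7-day b.i.d. intranasal dosing: eye movements, N-back with 3 working-memory-load conditions, pharmaco-EEG, and 100-mm VAS (Bond and Lader mood/alertness/calmness; nausea). In the 22 mg cohort, EEG at 30 min and 3 h post-dose was dropped. Analysis was mixed-model ANOVA (treatment, time, treatment×time fixed; subject random; baseline covariate), giving LSM difference versus placebo with CI.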"}, "[2]": {"settings": "intranasal 20.0 mg/kg; cited from earlier work"}, "[3]": {"test": "Plasma pharmacokinetics, non‐compartmental analysis", "assay_type": "in vivo, human"}, "healthy elderly subjects [4]": {"test_system": "healthy elderly subjects", "test": "Monitoring of treatment‐emergent adverse events", "assay_type": "in vivo, human", "procedure,_shortened": "(§2)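 Randomised, double-blind, placebo-controlled trial in healthy subjects aged ≥65 (n=48; 12 active:4 placebo per cohort, placebos pooled). Intranasal test compound 5.5, 11 or 22 mg or 0.9% NaCl b.i.d. for 7 days, 6 h between doses. The 11 mg active subjects later got one open-label oral 16 mg dose of the parent drug. Safety was tracked by TEAEs, nasal examination, vital signs, ECG and safety bloods.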"}, "healthy elderly subjects [5]": {"test_system": "healthy elderly subjects", "test": "PK‐PD analysis, nonlinear mixed‐effect modeling of adaptive tracking", "assay_type": "in vivo, human", "procedure,_shortened": "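Nonlinear mixed-effects PK-PD modelling used plasma and CSF data from this study plus earlier first-in-human data. Oral comparator data were dose-corrected. […] models linked plasma concentration of the active cleavage product to adaptive tracking, testing direct-effect, turnover and effect-compartment forms. Inter-individual and inter-occasion variability were assessed. Covariates were added stepwise at p<0.01, then removed by backward elimination at p<0.001. Emax and EC50 (mg/L) are given with 95% CI.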"}, "healthy elderly subjects [6]": {"test_system": "healthy elderly subjects", "test": "Vital signs", "assay_type": "in vivo, human", "settings": "for Diastolic BP supine / Pulse Rate supine / Systolic BP supine: vs placebo, mean (confidence interval)", "procedure,_shortened": "as §2"}, "[7]": {"settings": "cited from earlier work"}, "healthy elderly subjects [8]": {"test_system": "healthy elderly subjects", "test": "NeuroCart eye movements", "assay_type": "in vivo, human", "settings": "vs placebo, mean (confidence interval)", "procedure,_shortened": "as §1"}, "[9]": {"settings": "22 mg b.i.d. intranasal 7 days, vs placebo, mean (confidence interval)"}, "[10]": {"settings": "5.5 mg b.i.d. intranasal, within 24 hours after first administration, dosing day 1"}, "[11]": {"settings": "22 mg b.i.d. intranasal, within 24 hours after first administration, dosing day 1"}, "[12]": {"settings": "5.5 mg b.i.d. intranasal 7 days"}}, "data": [{"smiles": "COc1ccc2c3c1O[C@H]1C[C@@H](OC(=O)c4ccccc4)C=C[C@@]31CCN(C)C2", "note": "[Gln‐1062]", "values": [{"measurement": "EEG Delta Pz‐O2 open (uV^2/Hz)", "setting": "healthy elderly subjects [1]; 11 mg b.i.d. intranasal 7 days, vs placebo, mean (confidence interval)", "value": "3.7% (−21.2%, 36.6%) P = 0.7851"}, {"measurement": "EEG delta power at the frontal and parietal locations", "setting": "healthy elderly subjects [1]; 22 mg", "value": "significantly decreased"}, {"measurement": "EEG Delta Fz‐Cz closed (uV^2/Hz)", "setting": "healthy elderly subjects [1]; [9]", "value": "−19.8% (−35.7%,−0.1%) P = 0.0495"}, {"measurement": "EEG Delta Fz‐Cz open (uV^2/Hz)", "setting": "healthy elderly subjects [1]; [9]", "value": "−30.1% (−48.3%,−5.3%) P = 0.0235"}, {"measurement": "EEG Delta Pz‐O1 closed (uV^2/Hz)", "setting": "healthy elderly subjects [1]; [9]", "value": "−27.4% (−46.1%,−2.1%) P = 0.0369"}, {"measurement": "EEG Delta Pz‐O1 open (uV^2/Hz)", "setting": "healthy elderly subjects [1]; [9]", "value": "−29.1% (−45.3%,−8.0%) P = 0.0126"}, {"measurement": "EEG Delta Pz‐O2 closed (uV^2/Hz)", "setting": "healthy elderly subjects [1]; [9]", "value": "−21.5% (−35.1%, −5.0%) P = 0.0154"}, {"measurement": "EEG Delta Pz‐O2 open (uV^2/Hz)", "setting": "healthy elderly subjects [1]; [9]", "value": "−16.5% (−33.4%, 4.8%) P = 0.1128"}, {"measurement": "blood‐to‐brain ratio", "setting": "[2]", "value": 10.2, "unit": "mg/kg"}, {"measurement": "t1/2 of Gln‐1062 in plasma, mean (± SD)", "setting": "[3]; 5.5 mg intranasal", "value": "1.16 (±0.37) hour"}, {"measurement": "t1/2 of Gln‐1062 in plasma, mean (± SD)", "setting": "[3]; 22 mg intranasal", "value": "2.09 (± 0.58) hour"}, {"measurement": "median Tmax of Gln‐1062 in plasma", "setting": "[3]; intranasal 5.5, 11 or 22 mg b.i.d., range 0.5 to 1.0 hour", "value": 30, "unit": "min"}, {"measurement": "TEAEs within 24 hours: All gastrointestinal disorders", "setting": "healthy elderly subjects [4]; [10]", "value": "1 (8.3) number of subjects (percentage"}, {"measurement": "TEAEs within 24 hours: Any events", "setting": "healthy elderly subjects [4]; [10]", "value": "7 (58.3) number of subjects (percentage"}, {"measurement": "TEAEs within 24 hours: Nausea", "setting": "healthy elderly subjects [4]; [10]", "value": "1 (8.3) number of subjects (percentage"}, {"measurement": "TEAEs within 24 hours: Vomiting", "setting": "healthy elderly subjects [4]; [10]", "value": "1 (8.3) number of subjects (percentage"}, {"measurement": "TEAEs within 24 hours: Any events", "setting": "healthy elderly subjects [4]; 11 mg b.i.d. intranasal, within 24 hours after first administration, dosing day 1", "value": "12 (100.0) number of subjects (percentage"}, {"measurement": "TEAEs within 24 hours: All gastrointestinal disorders", "setting": "healthy elderly subjects [4]; [11]", "value": "6 (50.0) number of subjects (percentage"}, {"measurement": "TEAEs within 24 hours: Any events", "setting": "healthy elderly subjects [4]; [11]", "value": "12 (100.0) number of subjects (percentage"}, {"measurement": "TEAEs within 24 hours: Diarrhea", "setting": "healthy elderly subjects [4]; [11]", "value": "2 (16.7) number of subjects (percentage"}, {"measurement": "TEAEs within 24 hours: Nausea", "setting": "healthy elderly subjects [4]; [11]", "value": "5 (41.7) number of subjects (percentage"}, {"measurement": "TEAEs within 24 hours: Vomiting", "setting": "healthy elderly subjects [4]; [11]", "value": "3 (25.0) number of subjects (percentage"}, {"measurement": "intensity of TEAEs", "setting": "healthy elderly subjects [4]; 5.5 to 22 mg b.i.d., 7 days", "value": "mild or moderate"}, {"measurement": "serious adverse events", "setting": "healthy elderly subjects [4]; 5.5 to 22 mg b.i.d., 7 days", "value": "no serious adverse events"}, {"measurement": "safety and tolerability", "setting": "healthy elderly subjects [4]; up to 22 mg b.i.d. intranasal for 7 days", "value": "safe and well tolerated"}, {"measurement": "maximum increase (Emax) of adaptive tracking", "setting": "healthy elderly subjects [5]; direct effect model on galantamine plasma concentration, 95% CI 1.15–5.90", "value": 1.91}, {"measurement": "concentration resulting in half of the maximum (EC50), adaptive tracking", "setting": "healthy elderly subjects [5]; galantamine plasma concentration, direct effect model, by drug dosed", "value": 0.0231, "unit": "mg/L"}, {"measurement": "Diastolic BP supine", "setting": "healthy elderly subjects [6]; [12]", "value": "2.5 (−0.6, 5.6) P = 0.1105 mmHg"}, {"measurement": "Pulse Rate supine", "setting": "healthy elderly subjects [6]; [12]", "value": "−2.5 (−6.4, 1.4) P = 0.2044 bpm"}, {"measurement": "Systolic BP supine", "setting": "healthy elderly subjects [6]; [12]", "value": "5.0 (−0.3, 10.4) P = 0.0644 mmHg"}, {"measurement": "Diastolic BP supine", "setting": "healthy elderly subjects [6]; 11 mg b.i.d. intranasal 7 days", "value": "0.9 (−2.2, 4.1) P = 0.5566 mmHg"}, {"measurement": "Pulse Rate supine", "setting": "healthy elderly subjects [6]; 11 mg b.i.d. intranasal 7 days", "value": "−1.0 (−4.9, 2.9) P = 0.6030 bpm"}, {"measurement": "Systolic BP supine", "setting": "healthy elderly subjects [6]; 11 mg b.i.d. intranasal 7 days", "value": "1.2 (−4.1, 6.5) P = 0.6528 mmHg"}, {"measurement": "Diastolic BP supine", "setting": "healthy elderly subjects [6]; 22 mg b.i.d. intranasal 7 days", "value": "1.2 (−1.9, 4.3) P = 0.4437 mmHg"}, {"measurement": "Pulse Rate supine", "setting": "healthy elderly subjects [6]; 22 mg b.i.d. intranasal 7 days", "value": "0.5 (−3.5, 4.4) P = 0.8169 bpm"}, {"measurement": "Systolic BP supine", "setting": "healthy elderly subjects [6]; 22 mg b.i.d. intranasal 7 days", "value": "1.8 (−3.6, 7.2) P = 0.5098 mmHg"}, {"measurement": "effect on the pulse rate", "setting": "healthy elderly subjects [6]; all dose levels", "value": "No statistically significant effect"}, {"measurement": "increase in mean diastolic blood pressure", "setting": "healthy elderly subjects [6]; first dosing day, 11 mg", "value": 5.1, "unit": "mm Hg"}, {"measurement": "changes in blood and urinary laboratory values and ECG safety parameters", "setting": "healthy elderly subjects [6]; multiple doses", "value": "did not result in clinically significant changes"}, {"measurement": "increase in systolic blood pressure", "setting": "healthy elderly subjects [6]; seventh day, 5.5 mg", "value": 7.6, "unit": "mm Hg"}, {"measurement": "tolerability compared with 16 mg oral galantamine and other ChEIs", "setting": "[7]; 22 mg", "value": "better tolerated"}, {"measurement": "sustained attention (adaptive tracking) and verbal memory (VVLT)", "setting": "[7]; 5.5, 11, 22, 33 and 44 mg", "value": "dose‐dependent improvements"}, {"measurement": "Saccadic Inaccuracy", "setting": "healthy elderly subjects [8]; [12]", "value": "0.59 (−0.46, 1.64) P = 0.2627%"}, {"measurement": "Saccadic Peak Velocity", "setting": "healthy elderly subjects [8]; [12]", "value": "−0.06 (−21.97, 21.85) P = 0.9958 deg/s"}, {"measurement": "Saccadic Reaction Time", "setting": "healthy elderly subjects [8]; [12]", "value": "−0.0112 (−0.0224,−0.0001) P = 0.0481 sec"}, {"measurement": "Smooth Pursuit", "setting": "healthy elderly subjects [8]; [12]", "value": "−1.28 (−5.10, 2.53) P = 0.5011%"}, {"measurement": "Saccadic Inaccuracy", "setting": "healthy elderly subjects [8]; 11 mg b.i.d. intranasal 7 days", "value": "0.20 (−0.89, 1.30) P = 0.7099%"}, {"measurement": "Saccadic Peak Velocity", "setting": "healthy elderly subjects [8]; 11 mg b.i.d. intranasal 7 days", "value": "5.03 (−17.82, 27.87) P = 0.6588 deg/s"}, {"measurement": "Saccadic Reaction Time", "setting": "healthy elderly subjects [8]; 11 mg b.i.d. intranasal 7 days", "value": "−0.0018 (−0.0134, 0.0098) P = 0.7546 sec"}, {"measurement": "Smooth Pursuit", "setting": "healthy elderly subjects [8]; 11 mg b.i.d. intranasal 7 days", "value": "−0.10 (−4.04, 3.84) P = 0.9597%"}, {"measurement": "Saccadic Inaccuracy", "setting": "healthy elderly subjects [8]; 22 mg b.i.d. intranasal 7 days", "value": "0.51 (−0.56, 1.58) P = 0.3393%"}, {"measurement": "Saccadic Peak Velocity", "setting": "healthy elderly subjects [8]; 22 mg b.i.d. intranasal 7 days", "value": "8.63 (−13.65, 30.91) P = 0.4379 deg/s"}, {"measurement": "Saccadic Reaction Time", "setting": "healthy elderly subjects [8]; 22 mg b.i.d. intranasal 7 days", "value": "−0.0013 (−0.0126, 0.0101) P = 0.8228 sec"}, {"measurement": "Smooth Pursuit", "setting": "healthy elderly subjects [8]; 22 mg b.i.d. intranasal 7 days", "value": "2.00 (−1.88, 5.88) P = 0.3039%"}]}]}
